According to ChEMBL document CHEMBL1147097, “Trioxaquines are new antimalarial agents active on all erythrocytic forms, including gametocytes” (Antimicrob Agents Chemother, 2007):

Key:
[1] = Cytotoxicity against human HCT cells assessed as [3H]thymidine incorporation; assay type: cell-based
Summary of the method: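 HCT human colorectal tumour cells grown with 10% fetal calf serum and harvested with 0.05% trypsin-EDTA. Plated at 15 × 10^3 cells/well with drug dilutions.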

[2] = test system: Plasmodium vinckei petteri; test: Antimalarial activity against Plasmodium vinckei petteri infected intraperitoneally dosed Swiss Albino mice (Mus musculus); assay type: functional; conditions: for ED50 / ED90: Plasmodium vinckei, ip; for ED50: read-out: ED50; for ED90: read-out: ED90
Summary of the method: (§1)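 Four-day suppressive test: groups of five female Swiss albino mice infected i.p. on day 0 with 2 × 10^7 parasitized red cells, then dosed once daily for 4 days (i.p., p.o. or s.c.; DMSO vehicle, chloroquine in 0.9% NaCl). Parasitemia read on day 4 vs untreated controls; ED50/ED90 as % growth inhibition; CD50/CD90 = cure (no parasites at 60 days).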

Plasmodium falciparum [3] = test: Antimalarial activity against chloroquine-resistant Plasmodium falciparum W2 gametocytes (stage 2 & 3); assay type: functional, organism-based
Summary of the method: (§2)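 W2 gametocyte cultures treated with 50 mM N-acetyl-D-glucosamine for 3 or 5 days to remove asexual forms. Young (7-day) or old (13-day) cultures exposed to drug dilutions for 48 h. Giemsa thin films made and gametocytes counted per 6,000–10,000 erythrocytes. Mean of three independent experiments.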

[4] = Ratio of IC50 for HCT cells to IC50 for Plasmodium falciparum; assay type: functional
Plasmodium falciparum [5] = test: Antimalarial activity against chloroquine-resistant Plasmodium falciparum FcB1; assay type: functional, organism-based
Summary of the method: (§3)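 Asexual P. falciparum grown in culture at 37°C under 5% CO2 and exposed to drug dilutions for 48 h. Growth inhibition measured by radioactive micromethod. IC50 read graphically from concentration vs % growth inhibition; mean of at least three independent experiments.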

[6] = test system: Plasmodium yoelii nigeriensis; test: Antimalarial activity against Plasmodium yoelii nigeriensis infected subcutaneously dosed mice (Mus musculus); assay type: functional
Summary of the method: (§4)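 Four-day suppressive test with P. yoelii nigeriensis: infected mice given drug once daily for four consecutive days p.o. or s.c. (DMSO vehicle, chloroquine in 0.9% NaCl). Parasitemia compared with untreated controls. Cure was defined as no parasites detected after 60 days, with CD50 taken as the dose curing 50% of mice.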

[7] = test system: Plasmodium vinckei petteri; test: Antimalarial activity against Plasmodium vinckei petteri infected orally dosed Swiss Albino mice (Mus musculus); assay type: functional; conditions: for ED50 / ED90: Plasmodium vinckei, po; summary of the method: as §1
[8] = test system: Plasmodium vinckei petteri; test: Antimalarial activity against Plasmodium vinckei petteri infected subcutaneously dosed Swiss Albino mice (Mus musculus); assay type: functional; conditions: for ED50 / ED90: Plasmodium vinckei, sc; summary of the method: as §1
Plasmodium falciparum [9] = test: Antimalarial activity against chloroquine-sensitive Plasmodium falciparum Nigeria; assay type: functional, organism-based, Nigerian; summary of the method: as §3
Plasmodium falciparum [10] = test: Growth inhibition after 6 hrs in chloroquine-resistant Plasmodium falciparum FcB1; assay type: functional, organism-based; conditions: FcB1, 6 h
Summary of the method: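 Plasmion-synchronized FcB1 parasites plated at ring stage and exposed to drug during successive 6-h windows of the erythrocytic cycle (one plate per period). Artemisinin tested at 7, 14, 28 nM; chloroquine at 120, 163, 232 nM; trioxaquine at 11.5, 23, 46 nM. Dilutions prepared daily.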

Mus musculus [11] = test: Toxicity against intraperitoneally dosed Swiss mouse; assay type: organism-based; conditions: in vivo, ip
Summary of the method: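 Acute toxicity: noninfected Swiss mice (two to five per dose) given a single i.p. injection. LD50 is the dose killing 50% of mice within 60 days.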

Plasmodium falciparum [12] = test: Antimalarial activity against chloroquine-resistant Plasmodium falciparum W2 gametocytes (stage 4 & 5); assay type: functional, organism-based; summary of the method: as §2
Plasmodium falciparum [13] = test: Antimalarial activity against chloroquine-resistant Plasmodium falciparum W2 asexual […]; assay type: functional, organism-based
[14] = test system: Plasmodium yoelii nigeriensis; test: Antimalarial activity against Plasmodium yoelii nigeriensis infected mice (Mus musculus) by oral dose; assay type: functional; summary of the method: as §4
Plasmodium falciparum [15] = test: Antimalarial activity against chloroquine-resistant Plasmodium falciparum FcM29; assay type: functional, organism-based; summary of the method: as §3
Mus musculus [16] = test: Toxicity against Swiss mouse at 100 mg/kg, po after 4 days; assay type: organism-based; parameters: dose 100 mg/kg, route oral; conditions: in vivo, 96 h
Summary of the method: (§5)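 Healthy Swiss mice given 100, 200 or 400 mg/kg/day p.o. by gavage for four consecutive days; two to four mice per dose, two experiments. One mouse killed per dose on days 5, 30 and 60. Organs examined against NaCl- or DMSO-treated controls, with H&E sections of stomach.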

Mus musculus [17] = test: Toxicity against Swiss mouse at 200 mg/kg, po after 4 days; assay type: organism-based; parameters: dose 200 mg/kg, route oral; conditions: in vivo, 96 h; summary of the method: as §5
Mus musculus [18] = test: Toxicity against Swiss mouse at 400 mg/kg, po after 4 days; assay type: organism-based; parameters: dose 400 mg/kg, route oral; conditions: in vivo, 96 h; summary of the method: as §5
Plasmodium falciparum [19] = test: Antimalarial activity against chloroquine-sensitive Plasmodium falciparum F32; assay type: functional, organism-based; summary of the method: as §3
Mus musculus [20] = test: Toxicity against Plasmodium vinckei petteri infected mice (Mus musculus) at 50 mg/kg, perorally after 4 days; assay type: organism-based; parameters: dose 50 mg/kg, route oral; conditions: in vivo, po, 96 h
Summary of the method: (§6)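 Subacute toxicity: P. vinckei petteri-infected mice dosed on four consecutive days (day 0–3) at 10, 25 or 50 mg/kg/day p.o., i.p. or s.c. Five mice per dose and route.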

Mus musculus [21] = test: Toxicity against Plasmodium vinckei petteri infected mice (Mus musculus) at 25 mg/kg, intraperitoneally after 4 days; assay type: organism-based; parameters: dose 25 mg/kg, route intraperitoneal; conditions: in vivo, ip, 96 h; summary of the method: as §6

SMILES	CD50 [2]	CD90 [2]	IC50 (Plasmodium falciparum [3])	IC50 (Plasmodium falciparum [5])	CD50 [7]	CD90 [7]	ED50 [7]	ED90 [7]	CD50 [8]	CD90 [8]	ED50 [8]	ED90 [8]	LD50 (Mus musculus [11])	IC50 (Plasmodium falciparum [12])	IC50 (Plasmodium falciparum [13])	ED50 [2]	ED90 [2]	IC50 (Plasmodium falciparum [19])	IC50 (Plasmodium falciparum [15])	other results
CC(C)C1=C[C@H]2OC3(CCC(NCCNc4ccnc5cc(Cl)ccc45)CC3)OO[C@@]2(C)CC1.O=C(O)CC(O)(CC(=O)O)C(=O)O (stereo in doubt; form 5)	12 mg/kg/day	>20 mg/kg/day	69 nM	5 nM	>25 mg/kg/day	>25 mg/kg/day	17 mg/kg/day	23 mg/kg/day	>10 mg/kg/day	>10 mg/kg/day	2.8 mg/kg/day	8 mg/kg/day	70 mg/kg/day	67 nM	28 nM					IC50 [1]: 3000 nM; Ratio IC50 [4]: 130; CD50 [6]: 3 mg/kg/day; CD90 [6]: 12 mg/kg/day; ED50 ([6]; Plasmodium yoelii, sc): 2 mg/kg/day; ED90 ([6]; Plasmodium yoelii, sc): 5 mg/kg/day; IC50 (Plasmodium falciparum [9]): 23 nM; IC50 (Plasmodium falciparum [10]): 18 nM; CD50 [14]: 22 mg/kg/day; CD90 [14]: 24 mg/kg/day; ED50 ([14]; Plasmodium yoelii, po): 15 mg/kg/day; ED90 ([14]; Plasmodium yoelii, po): 23 mg/kg/day
C[C@H]1[C@H](OC(=O)CCC(=O)O)O[C@@H]2O[C@@]3(C)CC[C@H]4[C@H](C)CC[C@@H]1[C@@]24OO3 [ARTESUNATE]			72 nM		19 mg/kg/day	28 mg/kg/day	2.5 mg/kg/day	8 mg/kg/day	2.5 mg/kg/day	7.5 mg/kg/day	0.3 mg/kg/day	0.8 mg/kg/day		108 nM	6 nM					IC50 (Plasmodium falciparum [15]; Plasmodium falciparum, FcM29): 1.6 nM
CC(C)C1=C[C@H]2OC3(CCC(NCCNc4ccnc5cc(Cl)ccc45)CC3)OO[C@@]2(C)CC1 (some centres not stated)	5 mg/kg/day	8 mg/kg/day			12 mg/kg/day	24 mg/kg/day	4 mg/kg/day	9 mg/kg/day	5 mg/kg/day	8 mg/kg/day	1.5 mg/kg/day	9 mg/kg/day				0.7 mg/kg/day	8 mg/kg/day			Activity (Mus musculus [16]): Non-toxic; Activity (Mus musculus [17]): Non-toxic; Activity (Mus musculus [18]): Non-toxic
CC(C)C1=C[C@H]2OC3(CCC(NCCNc4ccnc5cc(Cl)ccc45)CC3)OO[C@@]2(C)CC1 (stereo in doubt; form 7) [TRIOXAQUINE 3]				7 nM														7 nM	7 nM	
CC(C)C1=C[C@H]2OC3(CCC(NCCNc4ccnc5cc(Cl)ccc45)CC3)OO[C@@]2(C)CC1.O=[N+]([O-])O (some centres not stated)	3 mg/kg/day	9 mg/kg/day		21 nM	24 mg/kg/day	46 mg/kg/day	16 mg/kg/day	34 mg/kg/day	3 mg/kg/day	8 mg/kg/day	2 mg/kg/day	6 mg/kg/day	70 mg/kg/day			0.7 mg/kg/day	8 mg/kg/day	25 nM	16 nM	Activity (Mus musculus [20]): Non-toxic; Activity (Mus musculus [21]): Non-toxic
CC(C)C1=C[C@H]2OC3(CCC(NCCNc4ccnc5cc(Cl)ccc45)CC3)OO[C@@]2(C)CC1 (stereo in doubt; form 3)				47 nM															23 nM	
